Measurements from ChEMBL document CHEMBL5104204, “Synthesis and in vitro anticancer evaluation of novel flavonoid-based amide derivatives as regulators of the PI3K/AKT signal pathway for TNBC treatment” (RSC Med Chem, 2022).

Key:
MDA-MB-231 [1] = experiment: Induction of cell cycle arrest in human MDA-MB-231 cells assessed as decrease in S phase at 0.88 to 3.52 uM incubated for 48 hrs by flow cytometry; type: functional, cell-based; conditions: dose 0.88-3.52 µM, DDE = dose-dependent effect
Outline: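 Cell cycle of MDA-MB-231 after 48 h exposure: trypsinised and washed in PBS, about 1×10^6 cells/mL. Fixed overnight in pre-cooled 70% ethanol at 4 °C, then resuspended in PBS and filtered through 200-mesh nylon. Flow cytometry with 488 nm excitation gave G0/G1, S and G2/M percentages; n = 3, mean ± SD.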

MDA-MB-231 [2] = experiment: Inhibition of PI3K/AKT signalling pathway in human MDA-MB-231 cells assessed as decrease in phosphorylated PI3K level at 1 to 10 uM incubated for 48 hrs by western blot analysis; type: cell-based; conditions: dose 1-10 µM, DDE = dose-dependent effect
Outline: (§1)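 MDA-MB-231 treated at 1, 5 and 10 μM at 37 °C, then lysed in RIPA/PMSF for 30 min at 0 °C and cleared at 14 000 × g, 4 °C. Protein quantified by BCA; 40 μg resolved by SDS-PAGE and transferred to PVDF. Blocked in 5% skim milk, primary antibody overnight at 4 °C, secondary 2 h at room temperature, chemiluminescent imaging.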

MDA-MB-231 [3] = experiment: Induction of apoptosis in human MDA-MB-231 cells assessed as late apoptotic cells at 1.76 uM incubated for 48 hrs AnnexinV/ propidium iodide staining based flow cytometry (Rvb= 0.40%); type: functional
MDA-MB-231 [4] = experiment: Induction of apoptosis in human MDA-MB-231 cells assessed as viable cells at 3.52 uM incubated for 48 hrs AnnexinV/ propidium iodide staining based flow cytometry (Rvb= 99.02%); type: functional; conditions: read-out: Activity
HCC1937 = experiment: Antitumor activity against human HCC1937 cells assessed as inhibit cell proliferation incubated for 72 hrs by CCK-8 assay; type: functional, cell-based; conditions: HCC1937, 72 h
Outline: (§2)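 CCK8 viability readout. Culture media: HCC1937, A549, HeLa and GTL-16 in RPMI 1640; MDA-MB-231, MCF-7 and HepG2 in high-glucose DMEM; all with 10% FBS and penicillin/streptomycin, 37 °C, 5% CO2. 4×10^3–6×10^3 cells/well, 24 h, then compounds in serum-free medium, 72 h at 37 °C. 10% CCK8, 2 h, OD 450/630 nm. Five wells per group; IC50 from inhibition rate; three independent experiments, mean ± SD.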

MDA-MB-231 [5] = experiment: Induction of apoptosis in human MDA-MB-231 cells assessed as late apoptotic cells at 0.88 uM incubated for 48 hrs AnnexinV/ propidium iodide staining based flow cytometry (Rvb= 0.40%); type: functional
MDA-MB-231 [6] = experiment: Induction of apoptosis in human MDA-MB-231 cells assessed as late apoptotic cells at 3.52 uM incubated for 48 hrs AnnexinV/ propidium iodide staining based flow cytometry (Rvb= 0.40%); type: functional
MDA-MB-231 [7] = experiment: Induction of apoptosis in human MDA-MB-231 cells assessed as downregulation of Bcl-2 expression at 1 to 10 uM incubated for 48 hrs by western blot analysis; type: functional, cell-based; conditions: dose 1-10 µM, DDE = dose-dependent effect; outline: as §1
MDA-MB-231 [8] = experiment: Induction of apoptosis in human MDA-MB-231 cells assessed as early apoptotic cells at 1.76 uM incubated for 48 hrs AnnexinV/ propidium iodide staining based flow cytometry (Rvb= 0.3%); type: functional
MDA-MB-231 [9] = experiment: Induction of apoptosis in human MDA-MB-231 cells assessed as necrotic cells at 3.52 uM incubated for 48 hrs AnnexinV/ propidium iodide staining based flow cytometry (Rvb= 0.54%); type: functional
MDA-MB-231 [10] = experiment: Induction of apoptosis in human MDA-MB-231 cells assessed as necrotic cells at 0.88 uM incubated for 48 hrs AnnexinV/ propidium iodide staining based flow cytometry (Rvb= 0.54%); type: functional
MDA-MB-231 [11] = experiment: Induction of apoptosis in human MDA-MB-231 cells assessed as early apoptotic cells at 0.88 uM incubated for 48 hrs AnnexinV/ propidium iodide staining based flow cytometry (Rvb= 0.3%); type: functional
MDA-MB-231 [12] = experiment: Induction of apoptosis in human MDA-MB-231 cells assessed as increase in apoptotic bodies at 0.88 to 3.52 uM incubated for 48 hrs by Hoechst 33258 staining based fluorescence microscopic analysis; type: functional, cell-based; conditions: dose 0.88-3.52 µM, DDE = dose-dependent effect
Outline: (§3)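 MDA-MB-231 seeded at 2×10^5–3×10^5 per well and incubated overnight (37 °C, 5% CO2). Exposed to compound for 48 h. Fixed in methanol 30 min, then stained with Hoechst 33258 for 30 min at room temperature in the dark. Nuclear morphology scored by fluorescence microscopy; n = 3, mean ± SD.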

MDA-MB-231 [13] = experiment: Induction of apoptosis in human MDA-MB-231 cells assessed as early apoptotic cells at 7.04 uM incubated for 48 hrs AnnexinV/ propidium iodide staining based flow cytometry (Rvb= 0.3%); type: functional
MCF7 = experiment: Antitumor activity against human MCF7 cells assessed as inhibit cell proliferation incubated for 72 hrs by CCK-8 assay; type: functional, cell-based; conditions: MCF7, 72 h; outline: as §2
MDA-MB-231 [14] = experiment: Induction of apoptosis in human MDA-MB-231 cells assessed as chromatin concentration and margination at 0.88 to 3.52 uM incubated for 48 hrs by Hoechst 33258 staining based fluorescence microscopic analysis; type: functional, cell-based; conditions: dose 0.88-3.52 µM, DDE = dose-dependent effect; outline: as §3
MDA-MB-231 [15] = experiment: Induction of apoptosis in human MDA-MB-231 cells assessed as necrotic cells at 1.76 uM incubated for 48 hrs AnnexinV/ propidium iodide staining based flow cytometry (Rvb= 0.54%); type: functional
MDA-MB-231 [16] = experiment: Inhibition of colony formation in human MDA-MB-231 cells assessed as decrease in size of colony forming cells at 0.44 to 3.52 uM incubated for 48 hrs by crystal violet staining based assay; type: functional, cell-based; conditions: dose 0.44-3.52 µM, DDE = dose-dependent effect
Outline: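 Colony formation, MDA-MB-231: 800 cells/well, three replicate wells per group, grown 5–7 days at 37 °C, 5% CO2 until 30–50-cell clusters formed. Drug then added for 24, 48 or 72 h. Washed with cold PBS, fixed in 4% paraformaldehyde 30 min, stained with 0.5% crystal violet, imaged, colonies counted; n = 3.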

A549 = experiment: Antitumor activity against human A549 cells assessed as inhibit cell proliferation incubated for 72 hrs by CCK-8 assay; type: functional, cell-based; conditions: A549, 72 h; outline: as §2
MDA-MB-231 [17] = experiment: Inhibition of PI3K/AKT signalling pathway in human MDA-MB-231 cells assessed as decrease in phosphorylated AKT level at 1 to 10 uM incubated for 48 hrs by western blot analysis; type: cell-based; conditions: dose 1-10 µM, DDE = dose-dependent effect; outline: as §1
GTL 16 cell line = experiment: Antitumor activity against human GTL 16 cell line assessed as inhibit cell proliferation incubated for 72 hrs by CCK-8 assay; type: functional, cell-based; conditions: GTL 16, 72 h; outline: as §2

Structure (SMILES): O=C(Nc1cccc(-c2oc3cc(-c4ccc(F)cc4)ccc3c(=O)c2O)c1)c1ccc(Cl)nc1
- Activity (MDA-MB-231 [1]): Dde
- inhibition (MDA-MB-231 [2]): Dde
- Activity (MDA-MB-231 [3]): 49.45%
- viability at 3.52 µM (MDA-MB-231 [4]): 12%
- IC50 (HCC1937): 7.55 µM
- Activity (MDA-MB-231 [5]): 23.54%
- Activity (MDA-MB-231 [6]): 14.4%
- Activity (MDA-MB-231 [7]): Dde
- Activity (MDA-MB-231 [8]): 3.88%
- Activity (MDA-MB-231 [9]): 2.1%
- Activity (MDA-MB-231 [10]): 0.63%
- Activity (MDA-MB-231 [11]): 1.48%
- Activity (MDA-MB-231 [12]): Dde
- Activity (MDA-MB-231 [13]): 23.85%
- IC50 (MCF7): 2.89 µM
- Activity (MDA-MB-231 [14]): Dde
- Activity (MDA-MB-231 [15]): 0.86%
- inhibition (MDA-MB-231 [16]): Dde
- IC50 (A549): 3.58 µM
- inhibition (MDA-MB-231 [17]): Dde
- IC50 (GTL 16 cell line): 7.52 µM
